Experimental data published in ChEMBL document CHEMBL3525900, “Pharmacokinetics, distribution, and metabolism of [14C]sunitinib in rats, monkeys, and humans” (Drug Metab Dispos, 2012).

Tests used:
[1] = Drug concentration in male Lister Hooded pigmented rat pituitary gland assessed as radioactivity per gram of tissue at 20 mg/kg administered as single dose via gastric gavage measured after 24 hrs by autoradiographic analysis; format: ADME, organism-based; design: dose 20 mg/kg, dosed compound name [14C]Sunitinib; conditions: in vivo, po
[2] = Drug concentration in female albino rat uterus assessed as radioactivity per gram of tissue at 20 mg/kg administered as single dose via gastric gavage measured after 72 hrs by autoradiographic analysis; format: ADME, organism-based; design: dose 20 mg/kg, dosed compound name [14C]Sunitinib; conditions: in vivo, po
[3] = tested on: Heart; test: Drug concentration in female albino rat heart assessed as radioactivity per gram of tissue at 20 mg/kg administered as single dose via gastric gavage measured after 24 hrs by autoradiographic analysis; format: ADME, organism-based; design: dose 20 mg/kg, dosed compound name [14C]Sunitinib; conditions: in vivo, po
Method in brief: (§1)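 Sprague Dawley albino rats, ca 7-8 weeks old, dosed once by gastric gavage with [14C]sunitinib L-malate (15 mg freebase/kg, 100 µCi/kg). One male and one female killed by CO2 at 3, 6, 24, 72 and 168 h. Carcasses frozen in solid CO2/hexane, embedded and cut into 30 µm sagittal sections, then freeze-dried. Radioactivity quantified by whole-body autoradiography against standards by regression, background subtracted.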

[4] = tested on: Adrenal; test: Drug concentration in female Lister Hooded pigmented rat adrenal assessed as radioactivity per gram of tissue at 20 mg/kg administered as single dose via gastric gavage measured after 336 hrs by autoradiographic analysis; format: ADME, organism-based; design: dose 20 mg/kg, dosed compound name [14C]Sunitinib; conditions: in vivo, po
Method in brief: (§2)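 Lister Hooded (pigmented) rats, ca 7-8 weeks old, acclimated 7 days, given [14C]sunitinib L-malate by gastric gavage at 20 mg/kg (15 mg freebase/kg, 100 µCi/kg). One male and one female killed by CO2 at 24, 72, 168 and 336 h. Carcasses frozen in solid CO2/hexane and embedded in frozen cellulose. 30 µm sagittal cryosections were freeze-dried. Tissue radioactivity measured by quantitative whole-body autoradiography against calibration standards, with background subtracted.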

[5] = tested on: Spinal cord; test: Drug concentration in male Lister Hooded pigmented rat spinal cord assessed as radioactivity per gram of tissue at 20 mg/kg administered as single dose via gastric gavage measured after 168 hrs by autoradiographic analysis; format: ADME, organism-based; design: dose 20 mg/kg, dosed compound name [14C]Sunitinib; conditions: in vivo, po
[6] = tested on: Thymus; test: Drug concentration in male Lister Hooded pigmented rat thymus assessed as radioactivity per gram of tissue at 20 mg/kg administered as single dose via gastric gavage measured after 168 hrs by autoradiographic analysis; format: ADME, organism-based; design: dose 20 mg/kg, dosed compound name [14C]Sunitinib; conditions: in vivo, po
[7] = Drug concentration in female albino rat lachrymal gland assessed as radioactivity per gram of tissue at 20 mg/kg administered as single dose via gastric gavage measured after 24 hrs by autoradiographic analysis; format: ADME, organism-based; design: dose 20 mg/kg, dosed compound name [14C]Sunitinib; conditions: in vivo, po; method in brief: as §1
[8] = Drug concentration in female albino rat bladder assessed as radioactivity per gram of tissue at 20 mg/kg administered as single dose via gastric gavage measured after 3 hrs by autoradiographic analysis; format: ADME, organism-based, Urinary bladder; design: dose 20 mg/kg, dosed compound name [14C]Sunitinib; conditions: in vivo, po
Method in brief: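 Sprague Dawley (albino) rats, ca 7-8 weeks old, received a single gastric-gavage dose of [14C]sunitinib L-malate at 20 mg/kg (15 mg freebase/kg, 100 µCi/kg). One animal per sex killed by CO2 at 3, 6, 24, 72 and 168 h, then frozen in CO2/hexane. 30 µm sagittal sections were cut and freeze-dried. Radioactivity per gram quantified by whole-body autoradiography using regression against standards. LOQ 0.04–0.06 µg freebase equiv/g.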

[9] = Drug concentration in female albino rat preputial gland assessed as radioactivity per gram of tissue at 20 mg/kg administered as single dose via gastric gavage measured after 72 hrs by autoradiographic analysis; format: ADME, organism-based; design: dose 20 mg/kg, dosed compound name [14C]Sunitinib; conditions: in vivo, po; method in brief: as §1
[10] = tested on: Large intestine; test: Drug concentration in female Lister Hooded pigmented rat large intestine assessed as radioactivity per gram of tissue at 20 mg/kg administered as single dose via gastric gavage measured after 24 hrs by autoradiographic analysis; format: ADME, organism-based; design: dose 20 mg/kg, dosed compound name [14C]Sunitinib; conditions: in vivo, po; method in brief: as §2
[11] = tested on: Large intestine; test: Drug concentration in female albino rat large intestine assessed as radioactivity per gram of tissue at 20 mg/kg administered as single dose via gastric gavage measured after 3 hrs by autoradiographic analysis; format: ADME, organism-based; design: dose 20 mg/kg, dosed compound name [14C]Sunitinib; conditions: in vivo, po; method in brief: as §1
[12] = Drug concentration in male albino rat bladder assessed as radioactivity per gram of tissue at 20 mg/kg administered as single dose via gastric gavage measured after 6 hrs by autoradiographic analysis; format: ADME, organism-based, Urinary bladder; design: dose 20 mg/kg, dosed compound name [14C]Sunitinib; conditions: in vivo, po
[13] = Drug concentration in female albino rat thyroid gland assessed as radioactivity per gram of tissue at 20 mg/kg administered as single dose via gastric gavage measured after 3 hrs by autoradiographic analysis; format: ADME, organism-based; design: dose 20 mg/kg, dosed compound name [14C]Sunitinib; conditions: in vivo, po
[14] = tested on: Liver; test: Drug concentration in male Lister Hooded pigmented rat liver assessed as radioactivity per gram of tissue at 20 mg/kg administered as single dose via gastric gavage measured after 72 hrs by autoradiographic analysis; format: ADME, organism-based; design: dose 20 mg/kg, dosed compound name [14C]Sunitinib; conditions: in vivo, po
[15] = tested on: Pancreas; test: Drug concentration in male Lister Hooded pigmented rat pancreas assessed as radioactivity per gram of tissue at 20 mg/kg administered as single dose via gastric gavage measured after 168 hrs by autoradiographic analysis; format: ADME, organism-based; design: dose 20 mg/kg, dosed compound name [14C]Sunitinib; conditions: in vivo, po
[16] = Drug concentration in female Lister Hooded pigmented rat uveal tract assessed as radioactivity per gram of tissue at 20 mg/kg administered as single dose via gastric gavage measured after 168 hrs by autoradiographic analysis; format: ADME, organism-based; design: dose 20 mg/kg, dosed compound name [14C]Sunitinib; conditions: in vivo, po; method in brief: as §2
[17] = tested on: Spleen; test: Drug concentration in male Lister Hooded pigmented rat spleen assessed as radioactivity per gram of tissue at 20 mg/kg administered as single dose via gastric gavage measured after 72 hrs by autoradiographic analysis; format: ADME, organism-based; design: dose 20 mg/kg, dosed compound name [14C]Sunitinib; conditions: in vivo, po
[18] = tested on: Homo sapiens; test: Terminal half life as total radioactivity in human plasma at 50 mg, po administered as single dose measured up to 24 hrs by LC/MS/MS analysis; format: ADME, organism-based; design: dosed compound name [14C]Sunitinib; conditions: in vivo
[19] = tested on: Small intestine; test: Drug concentration in male albino rat small intestine assessed as radioactivity per gram of tissue at 20 mg/kg administered as single dose via gastric gavage measured after 6 hrs by autoradiographic analysis; format: ADME, organism-based; design: dose 20 mg/kg, dosed compound name [14C]Sunitinib; conditions: in vivo, po
[20] = tested on: Large intestine; test: Drug concentration in male Lister Hooded pigmented rat large intestine assessed as radioactivity per gram of tissue at 20 mg/kg administered as single dose via gastric gavage measured after 24 hrs by autoradiographic analysis; format: ADME, organism-based; design: dose 20 mg/kg, dosed compound name [14C]Sunitinib; conditions: in vivo, po
[21] = Drug recovery in urine of human at 50 mg, po administered as single dose during 0 to 504 hrs by liquid scintillation counting; format: ADME, organism-based; design: dosed compound name [14C]Sunitinib; conditions: in vivo
[22] = Drug concentration in male albino rat bone marrow assessed as radioactivity per gram of tissue at 20 mg/kg administered as single dose via gastric gavage measured after 24 hrs by autoradiographic analysis; format: ADME, organism-based; design: dose 20 mg/kg, dosed compound name [14C]Sunitinib; conditions: in vivo, po
[23] = tested on: Zone of skin; test: Drug concentration in female Lister Hooded pigmented rat abdomen skin assessed as radioactivity per gram of tissue at 20 mg/kg administered as single dose via gastric gavage measured after 336 hrs by autoradiographic analysis; format: ADME, organism-based; design: dose 20 mg/kg, dosed compound name [14C]Sunitinib; conditions: in vivo, po
Method in brief: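 Pigmented Lister Hooded rats, 7-8 weeks old, received [14C]sunitinib L-malate by gavage at 20 mg/kg (15 mg freebase/kg, 100 µCi/kg). One rat per sex was killed by CO2 at each of 24, 72, 168 and 336 h. Carcasses were frozen in solid CO2/hexane and cut into 30 µm sagittal sections, then freeze-dried. Tissue radioactivity was quantified by whole-body autoradiography calibrated against standards by regression (LOQ 0.04–0.06 µg eq/g).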

[24] = tested on: Stomach; test: Drug concentration in female albino rat stomach assessed as radioactivity per gram of tissue at 20 mg/kg administered as single dose via gastric gavage measured after 72 hrs by autoradiographic analysis; format: ADME, organism-based; design: dose 20 mg/kg, dosed compound name [14C]Sunitinib; conditions: in vivo, po
[25] = tested on: Spinal cord; test: Drug concentration in female albino rat spinal cord assessed as radioactivity per gram of tissue at 20 mg/kg administered as single dose via gastric gavage measured after 6 hrs by autoradiographic analysis; format: ADME, organism-based; design: dose 20 mg/kg, dosed compound name [14C]Sunitinib; conditions: in vivo, po
[26] = Drug concentration in female Lister Hooded pigmented rat uveal tract assessed as radioactivity per gram of tissue at 20 mg/kg administered as single dose via gastric gavage measured after 24 hrs by autoradiographic analysis; format: ADME, organism-based; design: dose 20 mg/kg, dosed compound name [14C]Sunitinib; conditions: in vivo, po; method in brief: as §2
[27] = Drug concentration in male albino rat pituitary gland assessed as radioactivity per gram of tissue at 20 mg/kg administered as single dose via gastric gavage measured after 72 hrs by autoradiographic analysis; format: ADME, organism-based; design: dose 20 mg/kg, dosed compound name [14C]Sunitinib; conditions: in vivo, po

Radiolabel recovery [1]: 7.71 ugequiv
Radiolabel recovery [2]: 0.12 ugequiv
Radiolabel recovery [3]: 0.73 ugequiv
Radiolabel recovery [4]: 0.66 ugequiv
Radiolabel recovery [5]: 0.06 ugequiv
Radiolabel recovery [6]: 0.06 ugequiv
Radiolabel recovery [7]: 6.79 ugequiv
Radiolabel recovery [8]: 3.73 ugequiv
Radiolabel recovery [9]: 0.24 ugequiv
Radiolabel recovery [10]: 0.78 ugequiv
Radiolabel recovery [11]: 7 ugequiv
Radiolabel recovery [12]: 2.56 ugequiv
Radiolabel recovery [13]: 18.64 ugequiv
Radiolabel recovery [14]: 0.22 ugequiv
Radiolabel recovery [15]: 0.06 ugequiv
Radiolabel recovery [16]: 276.19 ugequiv
Radiolabel recovery [17]: 0.13 ugequiv
beta t1/2 [18]: 28.2 h
Radiolabel recovery [19]: 5.54 ugequiv
Radiolabel recovery [20]: 0.69 ugequiv
Radiolabel recovery [21]: 16%
Radiolabel recovery [22]: 0.38 ugequiv
Radiolabel recovery [23]: 0.36 ugequiv
Radiolabel recovery [24]: 0.15 ugequiv
Radiolabel recovery [25]: 0.35 ugequiv
Radiolabel recovery [26]: 124.52 ugequiv
Radiolabel recovery [27]: 2.7 ugequiv
SMILES: CCN(CC)CCNC(=O)c1c(C)[nH]c(/[14CH]=C2\C(=O)Nc3ccc(F)cc32)c1C.O=C(O)C[C@H](O)C(=O)O
